Assay results reported in the EternaBench riboswitch data.

Tested on: MS2 coat protein
Assay: apparent Kd, MS2 coat protein; higher = weaker binding; RNA-MaP array; FMN 200 µM where present
Summary of the method: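 The titrant was SNAP-549-labelled MS2 coat protein, run from 0.7 or 1.5 nM in doubling steps to 3 µM. It was applied to designs transcribed by stalled E. coli RNA polymerase on Illumina sequencing-chip clusters, without ligand first and then with constant ligand, in 100 mM Tris-HCl pH 7.5, 80 mM KCl, 4 mM MgCl2, BSA, DTT, yeast tRNA and Tween-20. The apparent Kd is the median of filtered per-cluster binding-curve fits, with green signal normalised to red-channel RNA signal and control-cluster median Fmax.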

[1] = designed as: OFF switch for flavin mononucleotide, no ligand
[2] = ligand present: flavin mononucleotide, designed as: OFF switch for flavin mononucleotide
[3] = designed as: ON switch for flavin mononucleotide, no ligand
[4] = ligand present: flavin mononucleotide, designed as: ON switch for flavin mononucleotide

Sequence | apparent Kd [1] | apparent Kd [2] | apparent Kd [3] | apparent Kd [4]
GUCAGCUCGUGAGGAUAUACAACACAGCUUCGGCAGUGUAUUAAGAUCACAUGAGGAUCACCCAUGUAGAAGGCACGAGCUGAU | 13.1 nM | 209 nM |  | 
GGUUGUCAUCGUCAUCCUUUCUGUACAUGAGGAUCACCCAUGUAGGAUAUGCUGCUCUCGGUGUGGCAGAAGGGCGUGUGUGUU | 40.5 nM | 50.2 nM |  | 
GUGUAGUGAGGAUAUACAUGAGGAUCACCCAUGUGAAUAAGAUAGAAUAAGAUAAAGUGUAGAAGGCAUAGUGU | 40.2 nM | 31.5 nM |  | 
ACCUUACAUGAGGAUCACCCAUGUCAGGAUAUCUCGGGCGACCGAGGGCCGGCCGCCCAGAGAAGGGACGAGGA | 12.5 nM | 13.9 nM |  | 
GCGCACUAAGUGAGGAUAUCGUUUAUUUAUAGGAUCGAGAAGGCACAUGAGGAUCACCCAUGUUAAACGUGCGC | 18.5 nM | 13.9 nM |  | 
GCCAUCGCAUGAGGAUAUGGCACCGAAACGGUGCCAGAAGGCAUGUCAAUAGACAUGAGGAUCACCCAUGUAUUAUCGAUGGCA |  |  | 274 nM | 29.1 nM
GUCCUUUCUGAGGAUAUUAUCUGGUUCGAUUGAUAAGAAGGCAGUACAUGAGGAUCACCCAUGUGGGUCGUUUG | 37.3 nM | 244 nM |  | 
GUUAUAUUUAGUUCAUACUAUAUGAUAGAAGGUGAAAUAUAGACAUGAGGAUCACCCAUGUAAUUCAAGGAUAUGUAGUUACUC |  |  | 29.9 nM | 21.5 nM
GCAGACGUAGUGAGGAUAUGCUCUACCUCGGUAGAGCAGAAGGCACAUGAGGAUCACCCAUGUGGUUCUUCUGC | 28.2 nM | 339 nM |  | 
AGGAGACAUGAGGAUCACCCAUGUGCACGUGGAGGAGGAUAUGCUAGUAGAAGAUAGAAAGCAGAAGGCCUAAGAA |  |  | 69.2 nM | 80.5 nM
AGAUUUGUACAUGAGGAUCACCCAUGUUAAUAGGUGUUUGUCAGAAGGCAUUAAUAGAGAUUUAAUGAGGAUAUGAAGUUACAA |  |  | 70.3 nM | 46.3 nM
AACAGGUUCACAUGAGGAUCACCCAUGUUAGCCUAACGUAGGAGAAGGGCGGUAGCUGGGCUGACGUAGGAUAUCCUACUGUGA |  |  | 10 nM | 5.79 nM
AUAUCUCUAUUAGUUCCAAUACGAACAUGAGGAUCACCCAUGUAGGAUAUGCUAGAAGUUGUGUUGCAGAAGGACAAGUACCUU | 11.8 nM | 11.1 nM |  | 
GCAGCACAAUAUUACAUGAGGAUCACCCAUGUCGAUUGUUAUGAGGAUAUGCAUCGUAUGAAGUUGCAGAAGGCAUUGUGCUGC |  |  | 9.4 nM | 6.09 nM
ACGUAACGGUGCGCGAGUGGACGGAGAAGGCAGACAUGAGGAUCACCCAUGUGAGCCUGCUAUUCUGAGGAUAUCCGUCCGCAC | 38.9 nM | 254 nM |  | 
GGAGCACACAUUAACAUGAGGAUCACCCAUGUCAAAAGACAUGAGGAUAUGGAUCCGAAAAGGACCCAGAAGGCAUGGUGCUCC |  |  | 427 nM | 21.8 nM
CAGGUCUGAGGAUAUCCAUCUUCAUACAUGAGGAUCACCCAUGUUUACCUUUGGGUUUUUGGAGAAGGCAGUUUUU | 188 nM | 243 nM |  | 
UAGGGCUUGGGCAGAAGGGUUACAUGAGGAUCACCCAUGUACAGAAGGAGAGCCUUGGGAAAGCUCUAGGAUAUGUCUAUGGGU | 9.93 nM | 6.66 nM |  | 
AAUAUGAGCUGGAAUAUAAACCUCACAUGAGGAUCACCCAUGUAGGAUAUCAGCACGAUAAGUGCUGAGAAGGACAACCAGCUC | 15.1 nM | 17.1 nM |  | 
UAAAAGACUAGUAUGGUAACGAUCACAUGAGGAUCACCCAUGUAGGAUAUGAGCAGAAAAUCUGCUCAGAAGGACAUGCUAGUC | 5.8 nM | 9.08 nM |  | 
UAUAUAUAGUAAGGAUAUGUAAUUGUUUUAUAAACAGAAGGUACUGACAUGAGGAUCACCCAUGUUUUAGUGUGGGCAUGUAGA | 57.4 nM | 78.8 nM |  | 
GGAUAGGAUAGAGGAUAUACGUGCUAGAGAUACUAGCAAAAUUUCCUCACAUGAGGAUCACCCAUGUAGAAGGCUGUCCUAUCG | 10.6 nM | 193 nM |  | 
CGAUGACAUAGUCAUCCGUAACGGACAUGAGGAUCACCCAUGUAGGAUAUGCUACUCAACGAGUAGCAGAAGGACAUGAGUCUU | 38.3 nM | 347 nM |  | 
UAAUAAAGUGUGAGGAUAUGCUGGUCGAUAGAUCAGCAGAAGGCACAUGAGGAUCACCCAUGUAAUAUAUUUUA | 57.9 nM | 247 nM |  | 

Sequence | apparent Kd [1] | apparent Kd [2] | apparent Kd [3] | apparent Kd [4]
GCAACGCCUGACAUGAGGAUCACCCAUGUUAGAUUGUUAUGUCAGGAUAUUGUCUAGAAACUAGACAAGAAGGGAUGCGUUGCU |  |  | 304 nM | 21.8 nM
GUAGCAUUAUAAGGAUAUUCAUACCGGAAACGGACAUGAGGAUCACCCAUGUGGCGAAAGCCUUGGGAGAAGGUAUUAUGCUAC |  |  | 537 nM | 24.9 nM
GAAAACGCAGAGGAUAUUUCAGAUCAAAGCUGCAAAGAAGGCUGCACAUGAGGAUCACCCAUGUGGUCUUUAAA | 19.3 nM | 202 nM |  | 
GGAAAACAUGAGGAUCACCCAUGUGAGGAUAUCGAUGUCCAGAGAGAGGUGCGGGACUCGAGAAGGCACUUGGA | 44.5 nM | 87.5 nM |  | 
CUUUUGUGAGGAUAUCAGUAGUAAAAAAAUAUAAUUACUACUGAGAAGGCACAUGAGGAUCACCCAUGUUCCUC | 36.8 nM | 267 nM |  | 
AUACGGAGGGAGAAGGGCUAGGAGGUCCAGCUUAUGUGUGUUGCAACAUGAGGAUCACCCAUGUAGCAGGAUAUCCCUUGUACA | 42.9 nM | 231 nM |  | 
CCGCUGUUAGGAUAUCUGAAGCUUCAAUGGAAGUCUUCAUUGGAGAAGGGACAUGAGGAUCACCCAUGUAGGGA | 192 nM | 253 nM |  | 
UAAUCUGGUCAGGAUAUCGGUGCACAGUGCACAGGAGAAGGGACCACAUGAGGAUCACCCAUGUAGGCUCUCCU | 17.8 nM | 24.4 nM |  | 
AAUUUACAGCUAGGAUAUACAUGAGGAUCACCCAUGUAAUCAUAUGAUGUUAUCAUUGUAUGAGUGUAGAAGGAGCAAAUAAGA | 7.72 nM | 6.34 nM |  | 
UUGGGACUAUCAGGAUAUGGUGUAGCCCAGUAAAGGACAUGAGGAUCACCCAUGUACCAUUGGUACCAGAAGGGAUGAUCCUAC |  |  | 18.4 nM | 14.8 nM
GCUAGGAAUGUCAGGAUAUGCUGUACCUUGGUACAGCAGAAGGGACAUGAGGAUCACCCAUGUGCUAACCUAGC | 29.6 nM | 130 nM |  | 
CGCUAGGAUGGGUCUAAUGGACCUCAGGAUAUGCUUGUACAUGAGGAUCACCCAUGUAACAUUGUGCAGAAGGGAGGAUCCACG |  |  | 8.82 nM | 4.57 nM
AGCUAGUCAGGAUAUGCGAACAUGUCAAAAGACGUGAAGGGACAUGAGGAUCACCCAUGUAGAAGGGACUAGCA | 31.8 nM | 35.9 nM |  | 
AAUUAAUUAAUUAAUUGGACGAUACAUGAGGAUCACCCAUGUAAGGAUAUGCAGUGGAAUACACUGCAGAAGGUACAUACGUCC | 15.4 nM | 25.5 nM |  | 
GAGCGAAAGCUCAAUGUCGAUAGCAGAAGGAUAUGAAAACAUGAAAUAACAUGAGGAUCACCCAUGUAGGAUAUGCUAUCGACU | 7.41 nM | 14 nM |  | 
AUCAUGAGAGGAUAUACAUGAGGAUCACCCAUGUGGUAAACACCAUGAGCUCAUUUACGUAGAAGGCUCAUUUG | 27.6 nM | 61.1 nM |  | 
AGUGUCAUCGAGAAGGCCUCAACAUGAGGAUCACCCAUGUUGCAAAAUGGGAGGAUAUCGCGCGUUCUAAAACGUUUCGUAGCA |  |  | 54.1 nM | 18 nM
GCGUAAUUGAUCCUAUUUACCAACAUGAGGAUCACCCAUGUGCAGGAUAUGCUAAAGAUAGAUAAGCAGAAGGGCAUUUACCGC | 47 nM | 211 nM |  | 
GGUGGACAUGAGGAUCACCCAUGUGAGGAUAUCGGCCGGUUCGUGGUGGCUGGCCUCUCGAGAAGGCGCAUAGU | 58.1 nM | 71.9 nM |  | 
CGCUACGUUUCGUAGCAGUGUCAUCGAGAAGGCCCUGACAUGAGGAUCACCCAUGUUGUUACAUGGGAGGAUAUCGAUGAUACC |  |  | 12.2 nM | 5.25 nM
UGGUACUUGGGAGGAUAUGGGAAGAUACAUGAGGAUCACCCAUGUUUAAGAAUGCCGAGAGGCAACUAGAAGGCCCUAGUACCU |  |  | 493 nM | 20 nM
UGAACUAUGUAGAAGGCCCACAUUAAUAUGUAGGGAGGAUAUACAUGAGGAUCACCCAUGUAAAGAGCAAGAGGAUUUAACAGA | 10.3 nM | 21.7 nM |  | 
GUCAGCUCGUGAGGAUAUGCAACACUGCUUCGGCAGUGUAUUAAGAUCACAUGAGGAUCACCCAUGUAGAAGGCACGAGCUGAU | 6.36 nM | 34.8 nM |  | 
AAACACGGACAUGAGGAUCACCCAUGUGGCGAAAGCCUUGGAAGAAGGCCGAUUGCAAAGCAAUCGGAGGAUAUUCAUACCGUG |  |  |  | 5.57 nM
